Measurements taken from ChEMBL document CHEMBL5512639, “Insights from structure-activity relationships and the binding mode of peptidic α-ketoamide inhibitors of the malaria drug target subtilisin-like SUB1” (Eur J Med Chem, 2024).
pIC50: −log10 of the molar value. Activity calls are given as the source filed them. The rule behind the calls is not given here. Numbered stars: 1 amine (or outer) side, 2 acyl side, 3 side chain; on linkers, the order of the positions; unused ones are H or OH. Square brackets hold non-standard residues; d marks the D form. Peptide text beside a SMILES is read from it. * marks the point of attachment. Ala(1H-tetrazol-5-yl) = N[C@@H](Cc1nnn[nH]1)C(=O)O; Abu(4,4,4-F3) = N[C@@H](CC(F)(F)F)C(=O)O; Gly(cPent) = N[C@H](C(=O)O)C1CCCC1; X1 = C[C@H](N[*:1])C(=O)C(=O)[*:2]; Nva(3-Et) = CCC(CC)[C@H](N)C(=O)O; Pyrazinecarbonyl = O=C(c1cnccn1)*; tBuAla = CC(C)(C)C[C@H](N)C(=O)O; NMeL = CN[C@@H](CC(C)C)C(=O)O; αMeL = CC(C)C[C@](C)(N)C(=O)O; Phg = N[C@H](C(=O)O)c1ccccc1; Tle = CC(C)(C)[C@H](N)C(=O)O; hSer = N[C@@H](CCO)C(=O)O; Dab = NCC[C@H](N)C(=O)O; Abu = CC[C@H](N)C(=O)O; Dap = NC[C@H](N)C(=O)O; Aib = CC(C)(N)C(=O)O; Dha = C=C(N)C(=O)O; Sar = CNCC(=O)O; OAll = C=CCO*

Columns and labels:
[1] = Inhibition of full length recombinant Plasmodium vivax SUB1 expressed in Drosophila S2 cells using Dabsyl-KLVGADDV-SLA-EDANS as substrate measured every 2 mins for 1 hr by FRET assay
[2] = tested on: Plasmodium falciparum; test: Antiparasitic activity against Plasmodium falciparum infected in human Erythrocyte assessed as inhibition of merozoite egress from human Erythrocyte at 100 uM measured for 8 hrs by flow cytometry analysis relative to control; assay type: functional
How it was run: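 P. falciparum cultured in human RBCs, RPMI 1640 with 25 mM HEPES, 2.5% Albumax II, 100 μM hypoxanthine, 37 °C, 5% O2/5% CO2. Sorbitol-synchronized, plasmion-enriched late schizonts at 2% hematocrit, 1% parasitemia exposed to compound for 8 h. Fixed in glutaraldehyde, permeabilized, RNase-treated, stained with YOYO-1. Ring parasitemia by flow cytometry (100,000 events) vs DMSO. Triplicate; IC50 from 16 concentrations, 180 to 0.8 μM.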

[3] = biological target: T1, Subtilisin-like protease 1 (Plasmodium falciparum, UniProt O61142); test: Inhibition of full length recombinant Plasmodium falciparum SUB1 using Dabsyl-KLVSADNIDIS-EDANS as substrate measured every 2 mins for 1 hr by FRET assay
T1 sequence (O61142 whole entry): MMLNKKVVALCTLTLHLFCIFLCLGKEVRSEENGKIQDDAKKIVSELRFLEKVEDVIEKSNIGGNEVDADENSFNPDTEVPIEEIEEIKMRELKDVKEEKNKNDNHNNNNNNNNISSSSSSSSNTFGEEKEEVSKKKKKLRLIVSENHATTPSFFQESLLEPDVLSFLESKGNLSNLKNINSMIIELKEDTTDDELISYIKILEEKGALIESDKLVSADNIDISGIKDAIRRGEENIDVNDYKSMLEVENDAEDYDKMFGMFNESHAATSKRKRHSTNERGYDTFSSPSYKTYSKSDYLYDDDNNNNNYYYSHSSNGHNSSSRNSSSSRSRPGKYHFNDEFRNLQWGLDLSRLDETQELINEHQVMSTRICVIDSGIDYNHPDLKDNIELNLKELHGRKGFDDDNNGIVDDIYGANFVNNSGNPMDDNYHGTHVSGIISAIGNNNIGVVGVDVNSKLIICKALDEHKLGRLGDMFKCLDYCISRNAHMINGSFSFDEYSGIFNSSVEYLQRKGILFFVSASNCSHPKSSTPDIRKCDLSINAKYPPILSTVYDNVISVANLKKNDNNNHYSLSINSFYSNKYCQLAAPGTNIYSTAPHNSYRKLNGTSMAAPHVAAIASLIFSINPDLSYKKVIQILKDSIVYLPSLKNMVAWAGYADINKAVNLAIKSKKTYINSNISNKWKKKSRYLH

pIC50 [1]	SMILES	inhibition [2]	inhibition at 100 µM [2] [%]	pIC50 [3]
5.62	C=CCOC(=O)CC[C@H](NC(=O)[C@H](CC(=O)O)NC(=O)C(=O)[C@H](CNC(C)=O)NC(=O)[C@H](C)NC(=O)[C@@H](NC(=O)[C@@H](NC(C)=O)C1CCCC1)[C@@H](C)O)C(N)=O	inactive		
4.64	C=CCOC(=O)CC[C@H](NC(=O)[C@H](CC(=O)O)NC(=O)C(=O)[C@H](CNC(C)=O)NC(=O)[C@H](C)NC(=O)[C@@H](NC(=O)[C@@H](NC(C)=O)[C@@H](C)CC)[C@@H](C)O)C(N)=O			
	C=CCOC(=O)CC[C@H](NC(=O)[C@H](CC(=O)O)NC(=O)C(=O)[C@H](C)NC(=O)[C@@H](C)NC(=O)[C@@H](NC(=O)[C@@H](NC(C)=O)C1CCCC1)[C@@H](C)O)C(N)=O	inactive		
6.85	C=CCOC(=O)CC[C@H](NC(=O)[C@H](CC(=O)O)NC(=O)C(=O)[C@H](C)NC(=O)[C@H](C)NC(=O)[C@H](CCCCN)NC(=O)[C@@H](NC(C)=O)[C@@H](C)CC)C(N)=O (Ac-IKA[X1]DE(OAll)-NH2)		9	
6.77	CC[C@H](C)[C@H](NC(C)=O)C(=O)N[C@H](C(=O)N[C@@H](C)C(=O)N[C@@H](C)C(=O)C(=O)N[C@@H](CC(=O)O)C(N)=O)[C@@H](C)O (Ac-ITA[X1]D-NH2)		3	
5.54	C=CCOC(=O)CC[C@H](NC(=O)[C@H](CCC(=O)O)NC(=O)C(=O)[C@H](C)NC(=O)[C@H](C)NC(=O)[C@@H](NC(=O)[C@@H](NC(C)=O)[C@@H](C)CC)[C@@H](C)O)C(N)=O (Ac-ITA[X1]EE(OAll)-NH2)			
5.28	C=CCOC(=O)CC[C@H](NC(=O)[C@H](CC(N)=O)NC(=O)C(=O)[C@H](C)NC(=O)[C@H](C)NC(=O)[C@@H](NC(=O)[C@@H](NC(C)=O)[C@@H](C)CC)[C@@H](C)O)C(N)=O (Ac-ITA[X1]NE(OAll)-NH2)		31	
4.38	C=CCOC(=O)CC[C@H](NC(=O)[C@H](CO)NC(=O)C(=O)[C@H](C)NC(=O)[C@H](C)NC(=O)[C@@H](NC(=O)[C@@H](NC(C)=O)[C@@H](C)CC)[C@@H](C)O)C(N)=O (Ac-ITA[X1]SE(OAll)-NH2)			
5.75	CC[C@H](C)[C@H](NC(C)=O)C(=O)N[C@H](C(=O)N[C@@H](C)C(=O)N[C@@H](C)C(=O)C(=O)N[C@@H](Cc1nnn[nH]1)C(N)=O)[C@@H](C)O (Ac-ITA[X1][Ala(1H-tetrazol-5-yl)]-NH2)	inactive		
4.41	C=CCOC(=O)CC[C@H](NC(=O)[C@H](CCO)NC(=O)C(=O)[C@H](C)NC(=O)[C@H](C)NC(=O)[C@@H](NC(=O)[C@@H](NC(C)=O)[C@@H](C)CC)[C@@H](C)O)C(N)=O (Ac-ITA[X1][hSer]E(OAll)-NH2)			
5.89	C=CCOC(=O)CC[C@H](NC(=O)[C@H](CC(=O)O)NC(=O)C(=O)[C@H](C)NC(=O)CNC(=O)[C@@H](NC(=O)[C@@H](NC(C)=O)[C@@H](C)CC)[C@@H](C)O)C(N)=O (Ac-ITG[X1]DE(OAll)-NH2)			
5.44	C=CCOC(=O)CC[C@H](NC(=O)[C@H](CC(=O)O)NC(=O)C(=O)[C@H](C)NC(=O)[C@H](CC(F)(F)F)NC(=O)[C@@H](NC(=O)[C@@H](NC(C)=O)[C@@H](C)CC)[C@@H](C)O)C(N)=O (Ac-IT[Abu(4,4,4-F3)][X1]DE(OAll)-NH2)			
6.46	C=CCOC(=O)CC[C@H](NC(=O)[C@H](CC(=O)O)NC(=O)C(=O)[C@H](C)NC(=O)[C@H](CC)NC(=O)[C@@H](NC(=O)[C@@H](NC(C)=O)[C@@H](C)CC)[C@@H](C)O)C(N)=O (Ac-IT[Abu][X1]DE(OAll)-NH2)			
4.88	C=CCOC(=O)CC[C@H](NC(=O)[C@H](CC(=O)O)NC(=O)C(=O)[C@H](C)NC(=O)[C@H](CN)NC(=O)[C@@H](NC(=O)[C@@H](NC(C)=O)[C@@H](C)CC)[C@@H](C)O)C(N)=O (Ac-IT[Dap][X1]DE(OAll)-NH2)			
6.48	C=CCOC(=O)CC[C@H](NC(=O)[C@H](CC(=O)O)NC(=O)C(=O)[C@H](C)NC(=O)C(=C)NC(=O)[C@@H](NC(=O)[C@@H](NC(C)=O)[C@@H](C)CC)[C@@H](C)O)C(N)=O (Ac-IT[Dha][X1]DE(OAll)-NH2)	inactive		
6.62	C=CCOC(=O)CC[C@H](NC(=O)[C@H](CC(=O)O)NC(=O)C(=O)[C@H](C)NC(=O)[C@H](C)NC(=O)[C@H](Cc1c[nH]c2ccccc12)NC(=O)[C@@H](NC(C)=O)[C@@H](C)CC)C(N)=O (Ac-IWA[X1]DE(OAll)-NH2)		5	
6.41	C=CCOC(=O)CC[C@H](NC(=O)[C@H](CC(=O)O)NC(=O)C(=O)[C@H](C)NC(=O)[C@H](C)NC(=O)[C@H](CCNC(=O)c1cnccn1)NC(=O)[C@@H](NC(C)=O)[C@@H](C)CC)C(N)=O (Ac-I[Dab](Pyrazinecarbonyl)A[X1]DE(OAll)-NH2)		10	
4.23	C=CCOC(=O)CC[C@H](NC(=O)[C@H](CC(=O)O)NC(=O)C(=O)[C@H](C)NC(=O)[C@H](C)NC(=O)[C@H](C)NC(=O)[C@@H](NC(C)=O)C1CCCC1)C(N)=O (Ac-[Gly(cPent)]AA[X1]DE(OAll)-NH2)	inactive		
6.30	C=CCOC(=O)CC[C@H](NC(=O)[C@H](CC(=O)O)NC(=O)C(=O)[C@H](C)NC(=O)[C@H](CO)NC(=O)[C@@H](NC(=O)[C@@H](NC(C)=O)C1CCCC1)[C@@H](C)O)C(N)=O (Ac-[Gly(cPent)]TS[X1]DE(OAll)-NH2)	inactive		
< 4.00	C=CCOC(=O)CC[C@H](NC(=O)[C@H](CC(=O)O)NC(=O)C(=O)[C@H](C)NC(=O)C(C)(C)NC(=O)[C@@H](NC(=O)[C@@H](NC(C)=O)C1CCCC1)[C@@H](C)O)C(N)=O (Ac-[Gly(cPent)]T[Aib][X1]DE(OAll)-NH2)	inactive		
5.33	C=CCOC(=O)CC[C@H](NC(=O)[C@H](CC(=O)O)NC(=O)C(=O)[C@H](C)NC(=O)CN(C)C(=O)[C@@H](NC(=O)[C@@H](NC(C)=O)C1CCCC1)[C@@H](C)O)C(N)=O (Ac-[Gly(cPent)]T[Sar][X1]DE(OAll)-NH2)			
4.88	C=CCOC(=O)CC[C@H](NC(=O)[C@H](CC(=O)O)NC(=O)C(=O)[C@H](C)NC(=O)[C@H](C)NC(=O)[C@H](CC(C)C)N(C)C(=O)[C@@H](NC(C)=O)C1CCCC1)C(N)=O (Ac-[Gly(cPent)][NMeL]A[X1]DE(OAll)-NH2)			
5.25	C=CCOC(=O)CC[C@H](NC(=O)[C@H](CC(=O)O)NC(=O)C(=O)[C@H](C)NC(=O)[C@H](C)NC(=O)[C@](C)(CC(C)C)NC(=O)[C@@H](NC(C)=O)C1CCCC1)C(N)=O (Ac-[Gly(cPent)][αMeL]A[X1]DE(OAll)-NH2)	inactive		
6.34	C=CCOC(=O)CC[C@H](NC(=O)[C@H](CC(=O)O)NC(=O)C(=O)[C@H](C)NC(=O)[C@H](C)NC(=O)[C@@H](NC(=O)[C@@H](NC(C)=O)C(CC)CC)[C@@H](C)O)C(N)=O (Ac-[Nva(3-Et)]TA[X1]DE(OAll)-NH2)		8	
6.66	C=CCOC(=O)CC[C@H](NC(=O)[C@H](CC(=O)O)NC(=O)C(=O)[C@H](C)NC(=O)[C@H](C)NC(=O)[C@@H](NC(=O)[C@@H](NC(C)=O)c1ccccc1)[C@@H](C)O)C(N)=O (Ac-[Phg]TA[X1]DE(OAll)-NH2)		9	
6.68	C=CCOC(=O)CC[C@H](NC(=O)[C@H](CC(=O)O)NC(=O)C(=O)[C@H](C)NC(=O)[C@H](C)NC(=O)[C@@H](NC(=O)[C@@H](NC(C)=O)C(C)(C)C)[C@@H](C)O)C(N)=O (Ac-[Tle]TA[X1]DE(OAll)-NH2)		4	
6.41	C=CCOC(=O)CC[C@H](NC(=O)[C@H](CC(=O)O)NC(=O)C(=O)[C@H](C)NC(=O)[C@H](C)NC(=O)[C@@H](NC(=O)[C@H](CC(C)(C)C)NC(C)=O)[C@@H](C)O)C(N)=O (Ac-[tBuAla]TA[X1]DE(OAll)-NH2)	inactive		

SMILES	pIC50 [1]	inhibition [2]	inhibition at 100 µM [2] [%]	pIC50 [3]
C=CCOC(=O)CC[C@H](NC(=O)[C@H](Cc1nnn[nH]1)NC(=O)C(=O)[C@H](C)NC(=O)[C@H](C)NC(=O)[C@@H](NC(=O)[C@@H](NC(C)=O)[C@@H](C)CC)[C@@H](C)O)C(N)=O (Ac-ITA[X1][Ala(1H-tetrazol-5-yl)]E(OAll)-NH2)	5.91		2	4.61
CC(=O)N[C@H](C(=O)N[C@H](C(=O)N[C@@H](C)C(=O)N[C@@H](C)C(=O)C(=O)N[C@@H](CC(=O)O)C(=O)N[C@@H](CCC(=O)O)C(N)=O)[C@@H](C)O)C1CCCC1 (Ac-[Gly(cPent)]TA[X1]DE-NH2)	7.52	inactive		7.06
